Experimental data reported in the M2OR odorant receptor database.
Residue numbers refer to the chain shown, from its start.

Tests used:
Details in all cases: stereoisomer not certain
OR6C65 (Homo sapiens) = target: T1, OR6C65 (Homo sapiens) (UniProt A6NJZ3)
T1 sequence (whole entry): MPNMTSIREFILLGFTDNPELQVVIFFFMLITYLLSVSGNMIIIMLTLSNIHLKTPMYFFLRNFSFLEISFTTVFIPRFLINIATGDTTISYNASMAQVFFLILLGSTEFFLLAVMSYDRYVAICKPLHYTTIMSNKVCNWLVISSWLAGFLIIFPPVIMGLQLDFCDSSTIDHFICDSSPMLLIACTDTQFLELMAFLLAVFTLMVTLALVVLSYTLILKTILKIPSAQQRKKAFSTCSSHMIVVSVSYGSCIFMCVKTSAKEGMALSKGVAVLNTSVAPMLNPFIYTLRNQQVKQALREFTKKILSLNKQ
Method in brief: (§1)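 Each receptor–molecule pair is labelled responsive or non-responsive (inactive) according to whether the original authors judged the measured signal statistically different from baseline. The data were taken from the main text and supplementary material of published papers and checked for typos and inconsistencies. Assay methods differed by source, with transient luciferase assays in mammalian cell lines being common.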

OR6C68 (Homo sapiens) = target: T2, OR6C68 (Homo sapiens) (UniProt A6NDL8)
T2 sequence (whole entry): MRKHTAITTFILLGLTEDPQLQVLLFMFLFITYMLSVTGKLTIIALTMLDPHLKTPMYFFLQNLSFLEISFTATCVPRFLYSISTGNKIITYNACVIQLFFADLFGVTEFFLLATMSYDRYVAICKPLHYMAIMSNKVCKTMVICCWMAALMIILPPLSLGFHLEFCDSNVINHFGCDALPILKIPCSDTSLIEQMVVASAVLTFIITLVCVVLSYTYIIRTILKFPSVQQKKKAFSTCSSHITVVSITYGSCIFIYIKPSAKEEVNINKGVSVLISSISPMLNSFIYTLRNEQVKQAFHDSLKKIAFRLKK
Method in brief: as §1

OR6C70 (Homo sapiens) = target: T3, OR6C70 (Homo sapiens) (UniProt A6NIJ9)
T3 sequence (whole entry): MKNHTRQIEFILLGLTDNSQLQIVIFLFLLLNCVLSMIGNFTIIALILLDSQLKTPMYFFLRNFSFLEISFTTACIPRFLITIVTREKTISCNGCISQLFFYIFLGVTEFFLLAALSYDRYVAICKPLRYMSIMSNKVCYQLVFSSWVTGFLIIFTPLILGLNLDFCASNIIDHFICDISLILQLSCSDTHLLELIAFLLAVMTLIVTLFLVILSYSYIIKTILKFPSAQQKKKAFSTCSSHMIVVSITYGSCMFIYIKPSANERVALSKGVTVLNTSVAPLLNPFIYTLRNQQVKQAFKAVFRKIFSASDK
Method in brief: as §1

OR6C74 (Homo sapiens) = target: T4, OR6C74 (Homo sapiens) (UniProt A6NCV1)
T4 sequence (whole entry): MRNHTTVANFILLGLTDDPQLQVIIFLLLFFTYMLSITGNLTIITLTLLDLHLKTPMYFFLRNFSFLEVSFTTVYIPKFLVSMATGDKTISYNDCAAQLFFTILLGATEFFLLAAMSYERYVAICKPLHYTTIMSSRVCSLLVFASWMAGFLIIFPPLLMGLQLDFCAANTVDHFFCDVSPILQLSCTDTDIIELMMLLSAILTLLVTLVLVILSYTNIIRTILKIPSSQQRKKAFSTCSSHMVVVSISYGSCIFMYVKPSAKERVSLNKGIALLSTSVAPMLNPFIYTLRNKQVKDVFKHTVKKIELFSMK
Method in brief: as §1

OR6C75 (Homo sapiens) = target: T5, OR6C75 (Homo sapiens) (UniProt A6NL08)
T5 sequence (whole entry): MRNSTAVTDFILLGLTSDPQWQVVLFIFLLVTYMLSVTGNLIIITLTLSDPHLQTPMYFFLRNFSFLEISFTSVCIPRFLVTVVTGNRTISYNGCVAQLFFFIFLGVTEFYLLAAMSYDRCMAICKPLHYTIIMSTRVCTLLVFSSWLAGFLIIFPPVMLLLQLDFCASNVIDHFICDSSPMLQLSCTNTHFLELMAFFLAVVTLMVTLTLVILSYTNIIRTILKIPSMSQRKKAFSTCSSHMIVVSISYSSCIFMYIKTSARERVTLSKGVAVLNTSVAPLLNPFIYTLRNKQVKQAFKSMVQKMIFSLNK
Method in brief: as §1

OR6C76 (Homo sapiens) = target: T6, OR6C76 (Homo sapiens) (UniProt A6NM76)
T6 sequence (whole entry): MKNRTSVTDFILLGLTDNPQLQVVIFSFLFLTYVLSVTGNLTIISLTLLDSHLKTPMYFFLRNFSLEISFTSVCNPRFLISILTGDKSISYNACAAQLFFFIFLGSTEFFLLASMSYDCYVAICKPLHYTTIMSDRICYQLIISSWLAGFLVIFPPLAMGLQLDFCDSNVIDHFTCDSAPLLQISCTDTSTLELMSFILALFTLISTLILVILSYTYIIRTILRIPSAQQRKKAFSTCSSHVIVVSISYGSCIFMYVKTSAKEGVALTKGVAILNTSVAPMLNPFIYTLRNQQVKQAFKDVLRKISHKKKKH
Method in brief: as §1

OR6F1 (Homo sapiens) = target: T7, OR6F1 (Homo sapiens) (UniProt Q8NGZ6)
T7 sequence (whole entry): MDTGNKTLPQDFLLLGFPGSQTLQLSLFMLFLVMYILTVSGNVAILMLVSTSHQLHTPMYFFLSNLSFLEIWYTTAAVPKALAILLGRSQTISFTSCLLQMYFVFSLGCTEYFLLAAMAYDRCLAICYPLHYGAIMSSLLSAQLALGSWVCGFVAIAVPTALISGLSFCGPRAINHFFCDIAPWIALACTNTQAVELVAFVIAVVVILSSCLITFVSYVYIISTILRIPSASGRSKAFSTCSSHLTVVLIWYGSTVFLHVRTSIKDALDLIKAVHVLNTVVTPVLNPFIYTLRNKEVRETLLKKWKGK
Method in brief: as §1

OR6J1 (Homo sapiens) [1] = target: T8, OR6J1 (Homo sapiens) (UniProt Q8NGC5)
T8 sequence (whole entry): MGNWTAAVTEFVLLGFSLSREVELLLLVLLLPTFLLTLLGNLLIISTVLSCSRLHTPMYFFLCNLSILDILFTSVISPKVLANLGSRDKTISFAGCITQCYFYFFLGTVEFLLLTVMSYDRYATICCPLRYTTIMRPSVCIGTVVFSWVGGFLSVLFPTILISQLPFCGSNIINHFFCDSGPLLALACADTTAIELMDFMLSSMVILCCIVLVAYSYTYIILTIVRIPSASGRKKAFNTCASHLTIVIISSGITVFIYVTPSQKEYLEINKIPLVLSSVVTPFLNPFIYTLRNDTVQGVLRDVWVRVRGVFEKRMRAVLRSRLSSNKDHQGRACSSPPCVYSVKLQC
Method in brief: as §1

OR6K2 (Homo sapiens) = target: T9, OR6K2 (Homo sapiens) (UniProt Q8NGY2)
T9 sequence (whole entry): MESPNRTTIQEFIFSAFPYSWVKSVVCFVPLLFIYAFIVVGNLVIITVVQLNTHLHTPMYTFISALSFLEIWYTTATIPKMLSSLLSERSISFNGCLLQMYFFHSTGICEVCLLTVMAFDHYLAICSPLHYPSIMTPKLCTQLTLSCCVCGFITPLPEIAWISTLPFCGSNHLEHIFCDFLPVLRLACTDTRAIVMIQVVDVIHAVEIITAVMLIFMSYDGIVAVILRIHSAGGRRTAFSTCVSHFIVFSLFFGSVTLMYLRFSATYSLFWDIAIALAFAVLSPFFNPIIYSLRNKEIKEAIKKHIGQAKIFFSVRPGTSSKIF
Method in brief: as §1

OR6K3 = system: T10, OR6K3
T10 sequence (whole entry): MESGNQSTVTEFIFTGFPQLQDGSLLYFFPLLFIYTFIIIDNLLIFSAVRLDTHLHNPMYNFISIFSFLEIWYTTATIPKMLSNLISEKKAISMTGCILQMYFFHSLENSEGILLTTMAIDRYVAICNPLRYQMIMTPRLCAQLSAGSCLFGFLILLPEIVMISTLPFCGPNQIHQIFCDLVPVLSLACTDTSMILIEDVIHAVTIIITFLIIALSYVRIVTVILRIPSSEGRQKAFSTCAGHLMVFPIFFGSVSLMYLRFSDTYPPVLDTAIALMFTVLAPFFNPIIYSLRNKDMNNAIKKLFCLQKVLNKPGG
Method in brief: as §1

OR6K6 (Homo sapiens) = target: T11, OR6K6 (Homo sapiens) (UniProt Q8NGW6)
T11 sequence (whole entry): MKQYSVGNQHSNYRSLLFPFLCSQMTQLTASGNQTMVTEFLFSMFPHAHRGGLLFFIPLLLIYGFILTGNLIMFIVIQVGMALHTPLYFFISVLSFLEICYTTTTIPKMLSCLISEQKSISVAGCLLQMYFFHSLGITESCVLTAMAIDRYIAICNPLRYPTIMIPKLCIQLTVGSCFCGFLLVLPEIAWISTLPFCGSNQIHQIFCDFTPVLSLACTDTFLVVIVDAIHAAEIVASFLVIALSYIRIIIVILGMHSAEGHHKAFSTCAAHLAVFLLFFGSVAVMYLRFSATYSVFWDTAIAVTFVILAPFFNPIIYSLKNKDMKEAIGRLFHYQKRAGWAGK
Method in brief: as §1

OR6M1 (Homo sapiens) = target: T12, OR6M1 (Homo sapiens) (UniProt Q8NGM8)
T12 sequence (whole entry): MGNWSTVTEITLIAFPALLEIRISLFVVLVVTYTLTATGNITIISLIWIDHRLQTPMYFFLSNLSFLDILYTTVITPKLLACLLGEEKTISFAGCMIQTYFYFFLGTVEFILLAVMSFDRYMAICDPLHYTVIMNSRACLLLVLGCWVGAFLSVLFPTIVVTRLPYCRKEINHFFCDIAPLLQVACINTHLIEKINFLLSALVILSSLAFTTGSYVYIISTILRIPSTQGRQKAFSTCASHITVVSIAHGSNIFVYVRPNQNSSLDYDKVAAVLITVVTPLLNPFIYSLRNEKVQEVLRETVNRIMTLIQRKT
Method in brief: as §1

OR6M1 R224C = system: T13, OR6M1 R224C
T13 sequence (whole entry): T12 sequence (whole entry) with R224C
Method in brief: as §1

OR6M1 T276K = system: T14, OR6M1 T276K
T14 sequence (whole entry): T12 sequence (whole entry) with T276K
Method in brief: as §1

OR6N1 (Homo sapiens) = target: T15, OR6N1 (Homo sapiens) (UniProt Q8NGY5)
T15 sequence (whole entry): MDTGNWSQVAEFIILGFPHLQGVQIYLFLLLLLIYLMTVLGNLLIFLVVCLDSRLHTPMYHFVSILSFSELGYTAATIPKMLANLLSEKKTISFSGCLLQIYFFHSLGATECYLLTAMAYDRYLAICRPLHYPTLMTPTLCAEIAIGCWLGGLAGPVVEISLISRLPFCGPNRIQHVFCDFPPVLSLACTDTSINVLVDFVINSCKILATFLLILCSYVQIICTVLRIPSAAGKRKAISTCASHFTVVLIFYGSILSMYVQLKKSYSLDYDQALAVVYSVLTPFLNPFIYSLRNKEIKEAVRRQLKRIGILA
Method in brief: as §1

OR6N2 (Homo sapiens) = target: T16, OR6N2 (Homo sapiens) (UniProt Q8NGY6)
T16 sequence (whole entry): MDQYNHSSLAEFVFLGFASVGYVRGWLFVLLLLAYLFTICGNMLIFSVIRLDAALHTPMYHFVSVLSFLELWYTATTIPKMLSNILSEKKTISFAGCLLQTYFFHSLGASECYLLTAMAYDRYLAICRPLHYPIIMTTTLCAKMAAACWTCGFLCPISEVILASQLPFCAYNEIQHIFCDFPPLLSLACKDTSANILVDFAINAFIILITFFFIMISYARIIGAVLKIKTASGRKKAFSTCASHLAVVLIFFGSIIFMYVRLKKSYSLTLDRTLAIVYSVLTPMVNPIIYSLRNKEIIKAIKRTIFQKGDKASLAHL
Method in brief: as §1

OR6P1 (Homo sapiens) = target: T17, OR6P1 (Homo sapiens) (UniProt Q8NGX9)
T17 sequence (whole entry): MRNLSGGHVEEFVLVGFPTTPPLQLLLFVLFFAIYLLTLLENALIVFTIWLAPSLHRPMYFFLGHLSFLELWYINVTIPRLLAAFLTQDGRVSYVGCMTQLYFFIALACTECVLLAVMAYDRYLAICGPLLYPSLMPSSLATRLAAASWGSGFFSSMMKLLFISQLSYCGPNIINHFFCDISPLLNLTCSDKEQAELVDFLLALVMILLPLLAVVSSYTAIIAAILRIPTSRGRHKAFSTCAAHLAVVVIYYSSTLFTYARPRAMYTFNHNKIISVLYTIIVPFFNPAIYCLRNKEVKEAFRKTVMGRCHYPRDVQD
Method in brief: as §1

OR6Q1 (Homo sapiens) = target: T18, OR6Q1 (Homo sapiens) (UniProt Q8NGQ2)
T18 sequence (whole entry): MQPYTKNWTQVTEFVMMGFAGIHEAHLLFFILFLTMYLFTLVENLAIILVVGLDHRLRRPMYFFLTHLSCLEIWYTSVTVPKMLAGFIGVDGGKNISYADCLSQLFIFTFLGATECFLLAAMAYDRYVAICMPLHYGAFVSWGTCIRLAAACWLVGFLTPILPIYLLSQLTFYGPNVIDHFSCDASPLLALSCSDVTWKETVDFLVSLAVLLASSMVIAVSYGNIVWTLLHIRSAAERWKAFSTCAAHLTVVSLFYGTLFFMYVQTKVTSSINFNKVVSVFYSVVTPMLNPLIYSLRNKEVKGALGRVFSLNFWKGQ
Method in brief: as §1

OR6J1 (Homo sapiens) [2] = target: T19, OR6J1 (Homo sapiens) (UniProt Q8NGC5); remark: listed apart in the source
T19 sequence (whole entry): T8 sequence (whole entry) with S250P
Method in brief: as §1

OR6K3 (Homo sapiens) = target: T20, OR6K3 (Homo sapiens) (UniProt Q8NGY3)
T20 sequence (whole entry): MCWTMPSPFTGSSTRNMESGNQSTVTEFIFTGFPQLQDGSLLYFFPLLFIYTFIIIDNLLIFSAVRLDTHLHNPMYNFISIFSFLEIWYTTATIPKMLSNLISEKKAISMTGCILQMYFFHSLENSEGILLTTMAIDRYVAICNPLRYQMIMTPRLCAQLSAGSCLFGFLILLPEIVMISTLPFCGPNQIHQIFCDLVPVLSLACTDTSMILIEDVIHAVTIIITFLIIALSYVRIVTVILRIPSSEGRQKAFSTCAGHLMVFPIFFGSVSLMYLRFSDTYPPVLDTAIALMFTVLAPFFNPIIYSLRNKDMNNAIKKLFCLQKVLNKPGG
Method in brief: as §1

Measured: odorant receptor agonist call;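 note: active if original authors judged signal statistically different from baseline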

CC1=NC(C)C(C)S1 (stereo not drawn)
not listed: OR6J1 (Homo sapiens) [2] | OR6K3 (Homo sapiens)
inactive: all other assays above

CCC1OC(=O)C(O)=C1C (stereo not drawn)
not listed: OR6J1 (Homo sapiens) [2] | OR6K3 (Homo sapiens)
inactive: all other assays above

CCCCCCC=CCCC=O
not listed: OR6J1 (Homo sapiens) [1] | OR6K3 | OR6M1 R224C
inactive: all other assays above
